# Test system: ABCG2-transfected HEK293 cells
# Assay: Sensitization of ABCG2-transfected cells to mitoxantrone, MTT assay
# Format: cell-based, human
# Settings: no chalcone
# Method in brief: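 ABCG2-transfected (resistant) and empty-vector (sensitive) HEK293 cells seeded at 1 × 10^4 cells/well and incubated overnight. Then grown 72 h at 37°C, 5% CO2 with increasing mitoxantrone; resistant cells ran with or without 1 μM test compound. Survival read by MTT against 0.1% DMSO medium controls. At least three replicates; mitoxantrone IG50 from fitted curves.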
structure (smiles),measurement,setting,value
"O=C1c2c(O)ccc(O)c2C(=O)c2c(NCCNCCO)ccc(NCCNCCO)c21 [mitoxantrone, Mitoxantrone]","IG50 of mitoxantrone, resistant cells",ABCG2-transfected resistant cells,82.8 ± 21.7 nM
same,"IG50 of mitoxantrone, sensitive control cells",sensitive control HEK293 cells (empty vector),14.5 ± 3.6 nM
